From PubChem BioAssay
MrgX1 allo act: allosterically activates human MrgX1 receptor signaling; B-score at 10 µM; Q96LB2; MrgX1-HEK293, Fluo-4 calcium flux, FDSS; stronger effect = higher value; hit rate 0.63% among 310,000;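 active means plate-corrected calcium response at least 3 library SD above typical, normal starting fluorescence, not activating the receptor alone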;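 further: compound read alongside a low EC10 to EC30 dose of BAM8-22 agonist; peak minus trough fluorescence over baseline measured at the second addition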
Target sequence (Q96LB2 whole entry, looked up): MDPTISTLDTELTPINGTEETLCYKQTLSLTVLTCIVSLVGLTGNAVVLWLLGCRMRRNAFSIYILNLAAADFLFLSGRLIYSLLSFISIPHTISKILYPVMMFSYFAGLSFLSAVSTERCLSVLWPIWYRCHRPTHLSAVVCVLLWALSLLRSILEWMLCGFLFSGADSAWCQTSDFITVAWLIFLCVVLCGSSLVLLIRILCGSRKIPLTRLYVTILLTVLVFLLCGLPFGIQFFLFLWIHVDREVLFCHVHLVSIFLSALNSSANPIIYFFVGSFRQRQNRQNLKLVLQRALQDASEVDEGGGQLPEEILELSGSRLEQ
RGS4 pot: RGS4 potentiation or activation | HEK293 M3R/inducible RGS4, carbachol calcium flux Fluo4; stronger effect = lower value | B-score at 10 µM | hit rate 0.92% among 310,000 | AID 463111;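 active means B-score of the integrated calcium signal more than 4 SD below the library mean, with starting fluorescence not abnormally high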;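 further: negative B-score means reduced calcium response which marks RGS4 activation or potentiation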
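Reagent: ECmax carbachol challenge; Test system: M3R-expressing HEK293 line, RGS4 induced by doxycycline; Schedule: overnight RGS4 induction, 30 min dye load 37 °C, 20 min compound RT; Detection: calcium dye Fluo4 fluorescence; Read-out: Agonist-evoked peak-minus-minimum fluorescence over baseline, integrated ratio, B score.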
RGS4 block: inhibitors of human RGS4. HEK293 M3R/RGS4 inducible, Fluo-4 calcium flux; stronger effect = higher value; triggered by carbachol at its EC20. B-score at 10 µM. hit rate 0.45% among 310,000. AID 463165;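 active means B-score, a plate-corrected calcium signal, over three deviations above library mean, with baseline fluorescence within five deviations of library mean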;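 further: RGS4 expression induced by doxycycline in cells with stable M3 receptor; B-score is computed from the integrated fluorescence ratio over baseline after carbachol; higher B-score means a larger calcium signal and so more RGS4 inhibition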
Target sequence (P49798 whole entry, looked up): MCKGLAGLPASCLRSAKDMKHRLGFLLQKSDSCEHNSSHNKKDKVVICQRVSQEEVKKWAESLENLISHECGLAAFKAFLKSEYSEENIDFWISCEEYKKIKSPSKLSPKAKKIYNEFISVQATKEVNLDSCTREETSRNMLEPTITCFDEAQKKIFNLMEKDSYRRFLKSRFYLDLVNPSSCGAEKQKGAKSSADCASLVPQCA
MrgX1 ag: human MrgX1 receptor agonism, primary screen. Q96LB2. MrgX1-HEK293 cells, Fluo-4 calcium fluorescence, agonist mode; stronger effect = higher value. B-score at 10 µM. hit rate 0.44% among 310,000. AID 588627;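 active means calcium response B-score plate-corrected fluorescence ratio at least 3 library SD, with starting fluorescence B-score inside 5 SD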
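Material: MrgX1-expressing HEK293 cells / Dosing: compound as first of three additions / Incubation: overnight seeding, then 1 h dark dye loading / Signal: Fluo-4 NW calcium fluorescence / Evaluation: B-scored fluorescence response ratio / Benchmarks: positive and negative control wells on each plate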
MrgX1 antagonist: human MrgX1 receptor antagonism, primary screen | MRGX1-HEK293 calcium flux, Fluo-4, BAM8-22 antagonism; stronger effect = lower value | B-score at 10 µM | hit rate 1.3% among 310,000 | AID 588676;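 active means calcium-response B-score plate-corrected more than 3 library SD below zero, starting fluorescence within 5 deviations, no agonist response on first addition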;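 further: peak minus trough fluorescence over baseline after final BAM8-22 challenge near maximal dose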
RGS4 block valid: RGS4 inhibitor validation; shares compounds with RGS4 block; hit rate 65% among 1,700; calcium response, % at 10 µM; HEK293 M3R/RGS4, carbachol calcium Fluo-4 fluorescence; carbachol added at its EC20; 0 = buffer wells, 100 = carbachol control;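 active means duplicate-averaged calcium response above the buffer-only control mean plus 5 SD of those controls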;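 further: integrated fluorescence ratio F max minus min over baseline F0; higher response in RGS4-induced cells means RGS4 inhibition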
RGS4 uninduced: counter-screen for RGS4 inhibitors: effect in non-induced cells | hit rate 20% among 1,900 | shares compounds with RGS4 block | HEK293 M3R non-induced, carbachol calcium Fluo-4; submaximal (EC20) carbachol stimulus; buffer wells 0%, carbachol control wells 100% | activity (percent), % at 10 µM; call rule not given here;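 further: RGS4 induction absent so cells express M3R without RGS4; higher means more calcium signal and flags a non-specific hit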
M3R basal Ca ctr: second RGS4 inhibitor counter-screen in uninduced cells lacking carbachol; calcium response (agonist-mode artifact), % at 10 µM; AID 493001; HEK293 M3R/RGS4 non-induced, Fluo-4 calcium, no carbachol; normalised: buffer wells 0%, carbachol wells 100%; shares compounds with RGS4 block; hit rate 22% among 1,900;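 active means duplicate-averaged calcium rise in uninduced cells above buffer wells' mean plus 5 SD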
Large screens that a line does not name were inactive (follow-up assays come after a bar, where shown). Only some compounds are listed: those with a hit (about 3.5% of all), similar ones and a draw of the others.

O=C(/C=C\NCC(=O)c1ccccc1)c1ccc2ccccc2c1	RGS4 block 6.52 | RGS4 block valid 16.5% | RGS4 uninduced 30.0% | M3R basal Ca ctr inactive
O=C(Nc1ccncc1)Nc1ccncc1	none
Cc1ccc(-c2nc(CSc3nc4ccccc4c(=O)n3CCO)cs2)cc1	none
CCOc1ccc(/C(O)=C2/C(=O)C(=O)N(c3nc(C)c(C)s3)C2c2ccco2)cc1 (stereo not given)	none | RGS4 uninduced inactive | M3R basal Ca ctr inactive
O=C1NN(c2cccc(Br)c2)C(=O)/C1=C\c1ccc(O)cc1	none | RGS4 uninduced 31% | M3R basal Ca ctr inactive
CCc1ccc(S(=O)(=O)Nc2ccc(O)c3c(=O)cc(-c4ccccc4Cl)oc23)cc1	none
O=C(CN(C(=O)CNS(=O)(=O)c1ccc(F)cc1)c1ccccc1)NCc1ccco1	none | RGS4 block valid inactive | RGS4 uninduced inactive | M3R basal Ca ctr inactive
COc1ccc(/C=C2/C(=O)N(c3ccccc3)N=C2C)cc1Br	MrgX1 allo act 8.92, RGS4 block 23.9 | RGS4 block valid inactive | RGS4 uninduced inactive | M3R basal Ca ctr inactive
C#Cc1cccc(NC(=O)c2ccc(Cl)cc2Cl)c1	none
COc1ccccc1CNC(=O)COC(=O)c1c(C)nn(-c2ccccc2)c1Cl	RGS4 block 18 | RGS4 block valid inactive | RGS4 uninduced inactive | M3R basal Ca ctr inactive
CCC1=NN2C(=N)/C(=C/c3ccc(OS(=O)(=O)c4ccc(C)cc4)c(OC)c3)C(=O)N=C2S1	none
CCOC(=O)[C@@H]1[C@H]2COc3ccccc3[C@@H]2N2C(=O)N(c3ccc(OC)cc3)C(=O)[C@@]12C	none | RGS4 block valid inactive | RGS4 uninduced inactive | M3R basal Ca ctr inactive
COc1cccc2cc(C(=O)NC(C)c3ccccc3)c(=O)oc12 (stereo not given)	none
Cc1ccc(C2=CC(c3ccccc3)n3ncnc3N2)cc1 (stereo not given)	none
COc1ccccc1Oc1ncnc2sccc12	none
COc1cc(C(=O)/C=C/c2cccnc2)ccc1O	RGS4 block 11 | RGS4 block valid 36% | RGS4 uninduced 46% | M3R basal Ca ctr inactive
O=C(NC(=S)N(CCc1ccccc1)CCc1ccccc1)c1ccco1	none
CC(=O)C1=C(C)OC(N)=C(C#N)C1c1cc2cc(C)c(C)cc2nc1Cl (stereo not given)	RGS4 block 15 | RGS4 block valid 5.0% | RGS4 uninduced inactive | M3R basal Ca ctr inactive
O=C1C=CC(=O)N1N(c1ccccc1)c1ccccc1	none
COc1ccccc1N1CCN(C(=O)NCc2cccc(C(F)(F)F)c2)CC1	none
CCOC(=O)c1nnn(-c2nonc2-n2cccc2)c1CCl	none
COc1ccc(NC(=O)c2c(NC(=O)CCC(=O)O)sc3c2CCCCC3)cc1	none | RGS4 block valid inactive | RGS4 uninduced inactive | M3R basal Ca ctr inactive
O=C(CSc1nc2ccccc2s1)N1c2ccccc2Sc2ccc(Cl)cc21	none
CCCSc1cc(NCCOC(C)=O)c([N+](=O)[O-])c2nonc12	none
COC(C[C@H]1O[C@H]1[C@H](O)[C@H](C)OCc1ccccc1)OC	none (no result: MrgX1 allo act, MrgX1 ag, MrgX1 antagonist)
COc1ccc(C(=O)/C(=C\c2ccco2)N2C=CC=CC2=C(C#N)C#N)cc1	RGS4 block 25 | RGS4 block valid 37% | RGS4 uninduced inactive | M3R basal Ca ctr 20%
CN(C)S(=O)(=O)c1cccc(CSCc2cccc(S(=O)(=O)N(C)C)c2)c1	none
CCCCn1c(SCC(=O)Nc2ccc(OC)cc2)nc2ccc(N3CCOCC3)cc2c1=O	none
CCc1ccccc1N(C(=O)Cn1nnc2ccccc21)C(C(=O)NCCOC)c1ccco1 (stereo not given)	none
CCOC(=O)c1c(-c2ccc(C)cc2)csc1NC(=O)C1CC=CCC1C(=O)O (stereo not given)	none
O=C(Nc1ccccc1)N1CCC(c2ccccc2)C1 (stereo not given)	none
COc1ccc(/C=C2/C(=O)N(c3ccccc3)N=C2C)cc1OC	none | RGS4 block valid inactive | RGS4 uninduced inactive | M3R basal Ca ctr inactive
CC(/C=N/NC(=O)c1n[nH]c2c1CCC2)=C\c1ccccc1	none | RGS4 block valid inactive | RGS4 uninduced inactive | M3R basal Ca ctr inactive
CCCc1[nH]nc2c1C(c1cn[nH]c1-c1ccc(F)cc1)C(C#N)=C(N)O2 (stereo not given)	RGS4 block 16 | RGS4 block valid 38% | RGS4 uninduced 44% | M3R basal Ca ctr 15%
Oc1ccc(C2Nc3cccc4cccc(c34)N2)c(O)c1	RGS4 block 7.71 | RGS4 block valid 9.5% | RGS4 uninduced inactive | M3R basal Ca ctr inactive
C=CCOc1ccccc1CN1CCC(Oc2ccc(C(=O)N3CCCCC3)cc2)CC1	none
CN(C)S(=O)(=O)c1cccc(NC(=O)c2ccc3c(c2)S(=O)(=O)N=C2CCCCCN23)c1	none
N#C/C(=C\c1ccc([N+](=O)[O-])cc1)c1nc(C2CC2)cs1	RGS4 block 13 | RGS4 block valid inactive | RGS4 uninduced inactive | M3R basal Ca ctr 56%
CCOC(=O)[C@@H]1[C@H]2COc3ccc(Br)cc3[C@H]2N2C(=O)N(c3ccc(F)cc3)C(=O)[C@]12C	none
COc1ccc(S(=O)(=O)/N=C2/NC(=O)/C(=C\c3cc(OC)c(OC)cc3[N+](=O)[O-])S2)cc1	none | RGS4 block valid inactive | RGS4 uninduced inactive | M3R basal Ca ctr inactive
CS(=O)(=O)Nc1ccc(C2=NN(S(C)(=O)=O)C(c3ccc4nccnc4c3)C2)cc1 (stereo not given)	none
CCSc1nc2ccccc2n1C(=O)/C=C/c1ccc(OC)c(OC)c1	RGS4 block 10.6 | RGS4 block valid 11.5% | RGS4 uninduced inactive | M3R basal Ca ctr inactive
COc1ccc(C(=O)N/C(=C\c2ccccc2)C(=O)NCc2cccnc2)cc1	none | RGS4 block valid inactive | RGS4 uninduced inactive | M3R basal Ca ctr inactive
COC(=O)Cn1ncc2c3ccccc3n(Cc3ccccc3)c2c1=O	none
CCc1nn(C(C)C(=O)NCCc2ccccc2)c(=O)c2cc3occc3n12 (stereo not given)	none
CCn1cc([N+](=O)[O-])c(C(=O)N2N=C(c3ccc(O)c(OC)c3)CC2c2ccccc2O)n1 (stereo not given)	none | RGS4 uninduced inactive | M3R basal Ca ctr inactive
